In ChEMBL document CHEMBL1138283, “5'-O-[(N-acyl)sulfamoyl]adenosines as antitubercular agents that inhibit MbtA: an adenylation enzyme required for siderophore biosynthesis of the mycobactins” (J Med Chem, 2007) one finds Ki and MIC99 data, which are given here for 30 compounds.

For experiment [1], the target named is T1, Salicyl-AMP ligase / salicyl-S-ArCP synthetase (Mycobacterium tuberculosis, UniProt P71716).
T1 sequence (P71716 whole entry): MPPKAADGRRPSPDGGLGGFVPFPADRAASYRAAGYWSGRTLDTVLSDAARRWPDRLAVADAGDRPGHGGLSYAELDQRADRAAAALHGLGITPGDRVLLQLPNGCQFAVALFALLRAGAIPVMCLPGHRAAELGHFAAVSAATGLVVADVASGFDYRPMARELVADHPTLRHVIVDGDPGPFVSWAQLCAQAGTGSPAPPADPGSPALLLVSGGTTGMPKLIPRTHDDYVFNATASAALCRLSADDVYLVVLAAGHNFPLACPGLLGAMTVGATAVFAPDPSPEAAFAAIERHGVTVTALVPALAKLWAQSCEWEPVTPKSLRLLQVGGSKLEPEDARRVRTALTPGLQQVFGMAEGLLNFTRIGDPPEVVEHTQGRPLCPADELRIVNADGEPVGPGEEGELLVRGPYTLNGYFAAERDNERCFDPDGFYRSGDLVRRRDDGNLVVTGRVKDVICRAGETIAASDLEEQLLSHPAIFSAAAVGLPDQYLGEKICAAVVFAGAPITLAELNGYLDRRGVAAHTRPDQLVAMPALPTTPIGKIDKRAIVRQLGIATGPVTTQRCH
In words: Inhibition of Mycobacterium tuberculosis recombinant MbtA expressed in Escherichia coli by ATP/PPi exchange assay. Conditions: read-out: Ki app. Summed up:
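Recombinant MbtA expressed in E. coli, 7 nM, at 37 °C in 75 mM Tris-HCl pH 7.5, 10 mM MgCl2, 2 mM DTT, 250 μM salicylic acid, 10 mM ATP, 1 mM PPi. Reaction started with [32P]PPi, five inhibitor concentrations, in duplicate. Initial rates (≤10% reaction) measured. Quenched with HClO4/PPi/charcoal; charcoal-bound [32P]ATP counted by scintillation. Apparent Ki from Hill or Morrison (tight-binding) fits.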

Experiment [2] deals with Mycobacterium tuberculosis. In words: Antimycobacterial activity against Mycobacterium tuberculosis H37Rv in iron deficient GAST medium. It counts as functional. Summed up: (§1)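 Broth microdilution MIC against M. tuberculosis H37Rv in iron-deficient GAST, or GAST supplemented with 200 μM FeCl3 (iron-rich). Compounds added from DMSO stocks; DMSO-only wells as negative control, isoniazid as positive control. Initial density 10^4–10^5 cells/assay, 37 °C, growth read as OD620 at 10–14 days. Run in quadruplicate; reported as MIC99.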

Experiment [3] deals with Mycobacterium tuberculosis. In words: Antimycobacterial activity against Mycobacterium tuberculosis H37Rv in iron rich GAST medium. It counts as functional. In a few lines:
as §1

pKi: −log10 of the molar value. Values after ≈ are worked out from the molar mass of the structure shown. Some results are limits rather than exact numbers.

As a reminder, the pKi is −log10 of the Ki, conventionally taken in molar units. A word on the MIC99: it is an inhibitory concentration at the 99% level, which refers to growth in some studies and to a panel of isolates in others. A low value points to higher susceptibility. As for `Nc1ncnc2c1ncn2[C@@H]1O[C@H](COS(=O)(=O)NC(=O)c2ccccc2F)[C@@H](O)[C@H]1O`, in experiment [1], the pKi was 7.42. Also, the MIC99 stood at 12.5 µM (≈ 5.86 µg/mL) in experiment [2] and 50 µM (≈ 23.4 µg/mL) in experiment [3].
Take `Nc1ncnc2c1ncn2[C@@H]1O[C@H](COS(=O)(=O)NC(=O)C2CCCCC2)[C@@H](O)[C@H]1O`: the pKi in experiment [1] is 4.76. Moreover, the MIC99 in experiment [2] and in experiment [3] was more than 200 µM each time.
As to `Nc1ncnc2c1ncn2[C@@H]1O[C@H](COS(=O)(=O)NC(=O)c2c(O)cccc2F)[C@@H](O)[C@H]1O`, the pKi in experiment [1] is 8.14. Moreover, the MIC99 in experiment [2] came out at 0.78 µM (≈ 0.378 µg/mL); in experiment [3], 3.13 µM (≈ 1.52 µg/mL).
For the compound `[N-]=[N+]=Nc1c(F)c(F)c(C(=O)NS(=O)(=O)OC[C@H]2O[C@@H](n3cnc4c(N)ncnc43)[C@H](O)[C@@H]2O)c(F)c1F`, the pKi in experiment [1] was less than 4.00. Moreover, the MIC99 in experiment [2] and in experiment [3] was more than 200 µM in each case.
Consider `CC(=O)NS(=O)(=O)OC[C@H]1O[C@@H](n2cnc3c(N)ncnc32)[C@H](O)[C@@H]1O`, for which, in experiment [1], the pKi is less than 4.00. Moreover, the MIC99 in experiment [2] and in experiment [3] was more than 200 µM each time.
For the compound `Nc1ncnc2c1ncn2[C@@H]1O[C@H](COS(=O)(=O)NC(=O)c2cccc(O)c2O)[C@@H](O)[C@H]1O`, in experiment [1], the negative logarithm of the Ki (pKi) is 6.86. Also, the MIC99 in experiment [2] and in experiment [3] was more than 200 µM in each case.
On to `Nc1ncnc2c1ncn2[C@@H]1O[C@H](COS(=O)(=O)NC(=O)c2ccc(C(F)(F)F)cc2O)[C@@H](O)[C@H]1O`, for which the pKi in experiment [1] is 5.36. In addition, the MIC99 in experiment [2] and in experiment [3] was more than 200 µM throughout.
For the compound `Nc1ncnc2c1ncn2[C@@H]1O[C@H](COS(=O)(=O)NC(=O)[C@@H](N)Cc2ccccc2)[C@@H](O)[C@H]1O` [PHESA], the pKi in experiment [1] was 4.44. Further, the MIC99 in experiment [2] and in experiment [3] was more than 200 µM throughout.
As for `Nc1ncnc2c1ncn2[C@@H]1O[C@H](COS(=O)(=O)NC(=O)c2ccc[nH]c2=O)[C@@H](O)[C@H]1O`, the pKi in experiment [1] is 5.43. In addition, the MIC99 in experiment [2] and in experiment [3] was more than 200 µM throughout.
For `Nc1ncnc2c1ncn2[C@@H]1O[C@H](COS(=O)(=O)NC(=O)N2CCOCC2)[C@@H](O)[C@H]1O`, the pKi in experiment [1] is less than 4.00. Further, the MIC99 in experiment [2] and in experiment [3] was more than 200 µM throughout.
As to `Nc1ncnc2c1ncn2[C@@H]1O[C@H](COS(=O)(=O)NC(=O)c2cccc(Cl)c2O)[C@@H](O)[C@H]1O`, in experiment [1], the negative-log Ki (pKi) was 7.21. The MIC99 is 50 µM (≈ 25 µg/mL) in experiment [2] and more than 200 µM in experiment [3].
As for `Nc1ccc(C(=O)NS(=O)(=O)OC[C@H]2O[C@@H](n3cnc4c(N)ncnc43)[C@H](O)[C@@H]2O)c(O)c1`, in experiment [1], the pKi was 7.40. The MIC99 in experiment [2] was found to be 1.56 µM (≈ 0.751 µg/mL); in experiment [3], 25 µM (≈ 12 µg/mL).
`Nc1ncnc2c1ncn2[C@@H]1O[C@H](COS(=O)(=O)NC(=O)c2ccc(Cl)cc2O)[C@@H](O)[C@H]1O`: the pKi in experiment [1] is 7.92. Also, the MIC99 turned out to be 12.5 µM (≈ 6.26 µg/mL) in experiment [2] and 50 µM (≈ 25 µg/mL) in experiment [3].
For `Nc1ncnc2c1ncn2[C@@H]1O[C@H](COS(=O)(=O)NC(=O)Cc2ccccc2)[C@@H](O)[C@H]1O`, in that order: less than 4.00, more than 200 µM and more than 200 µM.
Regarding `Nc1ncnc2c1ncn2[C@@H]1O[C@H](COS(=O)(=O)NC(=O)C2CCCC2)[C@@H](O)[C@H]1O`, the pKi in experiment [1] was 4.30. Also, the MIC99 in experiment [2] and in experiment [3] was more than 200 µM each time.
As to `Nc1ncnc2c1ncn2[C@@H]1O[C@H](COS(=O)(=O)NC(=O)c2ccccc2[N+](=O)[O-])[C@@H](O)[C@H]1O`, the pKi in experiment [1] was 5.14. For the same compound, the MIC99 in experiment [2] and in experiment [3] was more than 200 µM each time.
On to `Cc1ccc(C(=O)NS(=O)(=O)OC[C@H]2O[C@@H](n3cnc4c(N)ncnc43)[C@H](O)[C@@H]2O)c(O)c1`, for which the pKi in experiment [1] is 7.85. Besides, the MIC99 in experiment [2] was found to be 1.56 µM (≈ 0.75 µg/mL); in experiment [3], 25 µM (≈ 12 µg/mL).
The corresponding values for `Nc1ncnc2c1ncn2[C@@H]1O[C@H](COS(=O)(=O)NC(=O)c2ccc(F)cc2O)[C@@H](O)[C@H]1O` are 7.92, 0.098 µM (≈ 0.0475 µg/mL) and 0.39 µM (≈ 0.189 µg/mL).
Turning to `Nc1ncnc2c1ncn2[C@@H]1O[C@H](COS(=O)(=O)NC(=O)c2ccccc2Cl)[C@@H](O)[C@H]1O`, the pKi in experiment [1] was 4.74. For the same compound, the MIC99 in experiment [2] and in experiment [3] was more than 200 µM throughout.
Turning to `Nc1ncnc2c1ncn2[C@@H]1O[C@H](COS(=O)(=O)NC(=O)c2ccc(Br)cc2O)[C@@H](O)[C@H]1O`, the pKi in experiment [1] was 7.68. Besides, the values for the MIC99 in experiment [2] and in experiment [3] were 6.25 µM (≈ 3.41 µg/mL) and 50 µM (≈ 27.3 µg/mL), respectively.
Consider `Nc1ncnc2c1ncn2[C@@H]1O[C@H](COS(=O)(=O)NC(=O)c2cccnc2Cl)[C@@H](O)[C@H]1O`, for which, in experiment [1], the pKi is 6.76. Besides, the figures for the MIC99 in experiment [2] and in experiment [3] were 12.5 µM (≈ 6.07 µg/mL) and 50 µM (≈ 24.3 µg/mL), respectively.
`Nc1ncnc2c1ncn2[C@@H]1O[C@H](CNC(=O)c2coc3ccccc3c2=O)[C@@H](O)[C@H]1O`: the pKi in experiment [1] is less than 4.00. The MIC99 is 12.5 µM (≈ 5.48 µg/mL) in experiment [2] and 50 µM (≈ 21.9 µg/mL) in experiment [3].
Consider `Nc1ncnc2c1ncn2[C@@H]1O[C@H](COS(=O)(=O)NC(=O)c2cc(Cl)ccc2O)[C@@H](O)[C@H]1O`, for which the pKi in experiment [1] is 7.70. In addition, the MIC99 in experiment [2] came out at 12.5 µM (≈ 6.26 µg/mL); in experiment [3], 50 µM (≈ 25 µg/mL).
For `Nc1ncnc2c1ncn2[C@@H]1O[C@H](COS(=O)(=O)NC(=O)c2ccc(O)c(O)c2)[C@@H](O)[C@H]1O`, in that order: less than 4.00, more than 200 µM and more than 200 µM.
In experiment [3], `Nc1ncnc2c1ncn2[C@@H]1O[C@H](CNS(=O)(=O)NC(=O)c2ccccc2O)[C@@H](O)[C@H]1O` showed an MIC99 of 0.39 µM (≈ 0.182 µg/mL).
For the compound `COC(=O)NS(=O)(=O)OC[C@H]1O[C@@H](n2cnc3c(N)ncnc32)[C@H](O)[C@@H]1O`, the negative-log Ki (pKi) in experiment [1] is 5.60. Further, the MIC99 in experiment [2] and in experiment [3] was more than 200 µM throughout.
Consider `Nc1ncnc2c1ncn2[C@@H]1O[C@H](CNC(=O)NC(=O)c2ccccc2O)[C@@H](O)[C@H]1O`, for which the pKi in experiment [1] is 5.90. Also, the MIC99 is 200 µM (≈ 85.9 µg/mL) in experiment [2] and more than 200 µM in experiment [3].
As for `Nc1ccccc1C(=O)NS(=O)(=O)OC[C@H]1O[C@@H](n2cnc3c(N)ncnc32)[C@H](O)[C@@H]1O`, the pKi in experiment [1] is 6.11. For the same compound, the MIC99 in experiment [2] and in experiment [3] was more than 200 µM each time.
On to `Nc1ncnc2c1ncn2[C@@H]1O[C@H](COS(=O)(=O)NC(=O)c2ccccc2)[C@@H](O)[C@H]1O`, for which the pKi in experiment [1] was 7.04. The values for the MIC99 in experiment [2] and in experiment [3] were 12.5 µM (≈ 5.63 µg/mL) and 50 µM (≈ 22.5 µg/mL), respectively.
The corresponding values for `Nc1ncnc2c1ncn2[C@@H]1O[C@H](COS(=O)(=O)NC(=O)c2cccnc2F)[C@@H](O)[C@H]1O` are 5.54, more than 200 µM and more than 200 µM.
